# Reference: ChEMBL document CHEMBL4024768, “Discovery and Optimization of Thiazolidinyl and Pyrrolidinyl Derivatives as Inhaled PDE4 Inhibitors for Respiratory Diseases” (J Med Chem, 2017)
# Calls of active or inactive are those of the source. The rule behind the calls is not given here.
# How the values were obtained:
# Plasma [1] = test: Tlast in Sprague-Dawley rat plasma at 1 umol/kg, it administered as micronized powder measured up to 24 hrs post dose by electrospray LC-MS analysis; type: ADME, cell-free; conditions: inhaled_or_intranasal
# Procedure, shortened: (§1)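 Sprague-Dawley rats (250−400 g) dosed intratracheally with micronized dry powder blended with coarse lactose, delivered by insufflator under isoflurane anaesthesia. Blood collected in heparinized tubes and spun at 1200g for 15 min. Lung sampled at 0.25, 1, 2, 4, 8, 16 and 24 h, n = 3 per time point.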
# [2] = Apparent permeability across apical to basolateral side in human Caco2 cells at 10 uM after 2 hrs by LC-MS/MS analysis; type: ADME, cell-based; conditions: Caco-2
# [3] = Drug metabolism in human hepatocytes assessed as (S)-1-(3-(dimethylcarbamoyl)phenylsulfonyl)pyrrolidine-2-carboxylic acid metabolite formation at 10 uM after 60 mins by LC-MS/MS analysis; type: ADME, cell-based, Hepatocyte; conditions: 1 h
# Procedure, shortened: (§2)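 Pooled mixed-sex cryopreserved human hepatocytes (1 million cells/mL) in Leibovitz L-15 at 37 °C, compound at 10 μM in duplicate. Sampled at 0 and 60 min. Protein-free supernatant evaporated under nitrogen, reconstituted in mobile phase and analysed by LC−MS/MS. Cell-free medium incubation for 60 min as control.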
# [4] = biological target: T1, Sterol O-acyltransferase 1 (Rattus norvegicus) (UniProt O70536); test: Binding affinity to rat hepatic Acyl CoA-cholesterol acyltransferase at 1 uM
# T1 sequence (whole entry): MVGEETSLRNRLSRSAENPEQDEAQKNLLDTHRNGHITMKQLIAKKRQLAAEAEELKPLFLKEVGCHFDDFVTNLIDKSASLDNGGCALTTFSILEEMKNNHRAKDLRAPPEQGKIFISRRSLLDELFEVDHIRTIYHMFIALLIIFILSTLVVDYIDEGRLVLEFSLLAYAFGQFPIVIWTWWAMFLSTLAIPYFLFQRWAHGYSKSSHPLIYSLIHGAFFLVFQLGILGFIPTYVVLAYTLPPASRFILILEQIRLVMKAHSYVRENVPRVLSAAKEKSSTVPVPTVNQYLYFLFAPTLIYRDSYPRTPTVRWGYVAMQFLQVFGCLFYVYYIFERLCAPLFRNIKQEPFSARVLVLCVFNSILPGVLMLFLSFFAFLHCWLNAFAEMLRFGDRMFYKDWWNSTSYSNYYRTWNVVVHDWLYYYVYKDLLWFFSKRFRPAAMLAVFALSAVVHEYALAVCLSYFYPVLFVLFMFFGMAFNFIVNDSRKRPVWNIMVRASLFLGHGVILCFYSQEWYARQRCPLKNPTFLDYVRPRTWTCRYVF
# Procedure, shortened: (§3)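 Off-target screening panel of about 400 receptors, enzymes and ion channels, run at 1 μM. Result expressed as % binding.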
# Plasma [5] = test: AUClast in Sprague-Dawley rat plasma at 1 umol/kg, it administered as micronized powder measured up to 24 hrs post dose by electrospray LC-MS analysis; type: ADME, cell-free; conditions: inhaled_or_intranasal; procedure, shortened: as §1
# [6] = Ratio of drug uptake in Sprague-Dawley rat lung to plasma at 1 umol/kg, it administered as micronized powder measured up to 8 hrs post dose by electrospray LC-MS analysis; type: ADME; conditions: other tissue, inhaled_or_intranasal
# [7] = Protein binding in human plasma at 5 uM after 5 hrs by LC-MS/MS analysis; type: ADME, cell-free; conditions: read-out: PPB (converted)
# Lung [8] = test: Tlast in Sprague-Dawley rat lung at 1 umol/kg, it administered as micronized powder measured up to 24 hrs post dose by electrospray LC-MS analysis; type: ADME, tissue-based; conditions: in vivo, inhaled_or_intranasal; procedure, shortened: as §1
# [9] = biological target: cAMP and cAMP-inhibited cGMP 3',5'-cyclic phosphodiesterase 10A (Homo sapiens, UniProt Q9Y233); test: Inhibition of human recombinant PDE10A2 expressed insect sf9 cells by radiometric assay
# Procedure, shortened: (§4)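 Human recombinant PDEs expressed in Sf9 cells, except PDE6 purified from bovine retina. Radiometric two-step method, modified from Thompson and Appleman. Five concentrations in duplicate, starting at 30 μM with 1:10 serial dilution, 1% final DMSO.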
# [10] = Stability in human hepatocytes assessed as parent compound remaining at 10 uM after 60 mins by LC-MS/MS analysis; type: ADME, cell-based, Hepatocyte; conditions: read-out: Stability; procedure, shortened: as §2
# [11] = Half life in Sprague-Dawley rat lung at 1 umol/kg, it administered as micronized powder measured up to 24 hrs post dose by electrospray LC-MS analysis; type: ADME, tissue-based; conditions: inhaled or intranasal; procedure, shortened: as §1
# [12] = MRTlast in Sprague-Dawley rat lung at 1 umol/kg, it administered as micronized powder measured up to 24 hrs post dose by electrospray LC-MS analysis; type: ADME, tissue-based; conditions: inhaled or intranasal; procedure, shortened: as §1
# Lung [13] = test: Drug uptake in Sprague-Dawley rat lung at 1 umol/kg, it administered as micronized powder measured at 24 hrs post dose by electrospray LC-MS analysis; type: ADME, tissue-based; conditions: in vivo, inhaled_or_intranasal; procedure, shortened: as §1
# [14] = biological target: High affinity cGMP-specific 3',5'-cyclic phosphodiesterase 9A (Homo sapiens, UniProt O76083); test: Inhibition of human recombinant PDE9A2 expressed insect sf9 cells by radiometric assay; procedure, shortened: as §4
# Lung [15] = test: AUClast in Sprague-Dawley rat lung at 1 umol/kg, it administered as micronized powder measured up to 24 hrs post dose by electrospray LC-MS analysis; type: ADME, tissue-based; conditions: in vivo, inhaled_or_intranasal; procedure, shortened: as §1
# [16] = biological target: cGMP-specific 3',5'-cyclic phosphodiesterase (Homo sapiens, UniProt O76074); test: Inhibition of human recombinant PDE5A expressed insect sf9 cells by radiometric assay; procedure, shortened: as §4
# [17] = Inhibition of bovine retina PDE6 expressed insect sf9 cells by radiometric assay; parameters: species or system Bos taurus
# Rattus norvegicus [18] = test: (§5) Anti-inflammatory activity in OVA-induced airway inflammation Brown Norway rat model assessed inhibition of eosinophils recruitment in bronchoalveolar lavage fluid at 0.1 umol/kg administered intratracheally as powder formulation 2 hrs before aerosolized OVA challenge measured at 24 hrs post aerosolized OVA challenge; type: functional; conditions: inhaled or nasal
# Procedure, shortened: (§6)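 Male Brown Norway rats sensitized i.p. with OVA (1 mg/rat) plus Al(OH)3 (100 mg/rat) in saline on 3 consecutive days. Challenged 2–3 weeks later with nose-only 1% OVA aerosol for 30 min. Lactose-blended dry powder (10 mg/kg total powder) insufflated intratracheally; dose taken from needle weight difference. BAL with 3 × 4 mL HBSS/EDTA/HEPES at 24 h; total and differential counts by automated counter. ED50 from fitted dose–response curve.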
# Rattus norvegicus [19] = species: Rattus norvegicus; test: Binding affinity to rat imidazoline I2 receptor; procedure, shortened: as §3
# Rattus norvegicus [20] = test: as §5, with “inflammatory cell infiltration” for “eosinophils recruitment”, “1” for “0.1”; type: functional; procedure, shortened: as §6
# Cytochrome P450 2C19 = Cytochrome P450 2C19 (Homo sapiens, UniProt P33261); test: Binding affinity to human liver microsomes CYP2C19 at 1 uM; type: ADME; procedure, shortened: as §3
# Chain of Cytochrome P450 2C19 (P33261 whole entry): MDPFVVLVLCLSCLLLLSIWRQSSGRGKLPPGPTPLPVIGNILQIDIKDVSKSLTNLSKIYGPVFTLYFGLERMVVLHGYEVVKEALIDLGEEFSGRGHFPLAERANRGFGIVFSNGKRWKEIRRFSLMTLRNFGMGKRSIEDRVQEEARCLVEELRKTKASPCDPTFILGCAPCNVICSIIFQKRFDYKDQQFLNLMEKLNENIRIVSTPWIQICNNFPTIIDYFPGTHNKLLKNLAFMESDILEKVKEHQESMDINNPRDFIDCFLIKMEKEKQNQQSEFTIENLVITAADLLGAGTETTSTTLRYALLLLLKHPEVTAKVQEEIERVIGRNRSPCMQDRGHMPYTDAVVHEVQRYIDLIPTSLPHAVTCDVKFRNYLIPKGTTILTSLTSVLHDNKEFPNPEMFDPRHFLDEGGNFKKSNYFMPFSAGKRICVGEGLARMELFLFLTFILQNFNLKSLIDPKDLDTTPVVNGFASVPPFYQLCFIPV
# Chain of cAMP and cAMP-inhibited cGMP 3',5'-cyclic phosphodiesterase 10A (Q9Y233 whole entry): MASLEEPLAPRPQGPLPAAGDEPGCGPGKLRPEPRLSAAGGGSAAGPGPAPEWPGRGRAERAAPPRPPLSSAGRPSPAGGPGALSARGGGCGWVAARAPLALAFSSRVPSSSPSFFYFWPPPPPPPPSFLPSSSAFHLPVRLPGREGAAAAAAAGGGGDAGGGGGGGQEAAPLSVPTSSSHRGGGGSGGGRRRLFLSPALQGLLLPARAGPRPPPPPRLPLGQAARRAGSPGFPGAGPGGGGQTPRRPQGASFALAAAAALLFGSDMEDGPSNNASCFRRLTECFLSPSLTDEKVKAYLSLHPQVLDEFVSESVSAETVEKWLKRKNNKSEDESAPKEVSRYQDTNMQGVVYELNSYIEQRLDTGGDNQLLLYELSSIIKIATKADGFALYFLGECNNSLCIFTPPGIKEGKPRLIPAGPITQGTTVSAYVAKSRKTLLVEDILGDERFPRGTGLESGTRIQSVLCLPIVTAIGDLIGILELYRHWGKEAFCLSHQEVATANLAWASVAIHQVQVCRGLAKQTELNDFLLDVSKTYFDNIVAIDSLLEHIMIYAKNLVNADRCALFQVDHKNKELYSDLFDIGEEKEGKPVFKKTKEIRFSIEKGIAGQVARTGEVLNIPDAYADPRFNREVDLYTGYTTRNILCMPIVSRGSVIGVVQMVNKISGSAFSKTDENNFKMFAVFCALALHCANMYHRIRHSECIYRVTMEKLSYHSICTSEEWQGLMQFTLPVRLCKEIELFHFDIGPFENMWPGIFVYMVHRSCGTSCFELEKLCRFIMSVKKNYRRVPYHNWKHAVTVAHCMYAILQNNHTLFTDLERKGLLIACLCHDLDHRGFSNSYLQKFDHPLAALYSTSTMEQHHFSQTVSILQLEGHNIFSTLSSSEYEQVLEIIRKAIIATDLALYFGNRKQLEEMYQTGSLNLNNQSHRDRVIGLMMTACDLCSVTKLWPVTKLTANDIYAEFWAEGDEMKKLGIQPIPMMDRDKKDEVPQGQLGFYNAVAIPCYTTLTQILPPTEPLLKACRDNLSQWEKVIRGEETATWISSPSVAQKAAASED
# Chain of High affinity cGMP-specific 3',5'-cyclic phosphodiesterase 9A (O76083 whole entry): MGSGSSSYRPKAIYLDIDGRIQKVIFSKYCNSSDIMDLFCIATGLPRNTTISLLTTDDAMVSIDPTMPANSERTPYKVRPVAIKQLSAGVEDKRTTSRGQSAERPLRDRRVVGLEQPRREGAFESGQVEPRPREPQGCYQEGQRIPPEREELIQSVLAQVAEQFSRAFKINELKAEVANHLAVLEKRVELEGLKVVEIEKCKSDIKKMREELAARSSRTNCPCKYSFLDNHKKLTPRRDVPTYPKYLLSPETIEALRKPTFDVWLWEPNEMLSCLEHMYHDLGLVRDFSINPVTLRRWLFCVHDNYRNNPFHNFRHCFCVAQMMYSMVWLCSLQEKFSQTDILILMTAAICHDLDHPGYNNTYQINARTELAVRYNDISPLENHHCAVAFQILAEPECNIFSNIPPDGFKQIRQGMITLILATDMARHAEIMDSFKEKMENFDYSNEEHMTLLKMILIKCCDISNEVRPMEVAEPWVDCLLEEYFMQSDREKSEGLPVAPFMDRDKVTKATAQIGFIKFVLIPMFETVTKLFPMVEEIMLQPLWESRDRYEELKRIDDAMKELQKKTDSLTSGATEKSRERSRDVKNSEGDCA
SMILES,Tlast (Plasma [1]) [h],"Papp A→B at 2 h, 10 µM [2] [×10⁻⁶ cm/s]",AUClast (Plasma [5]) [pmol·h/g],Ratio [6],"fraction unbound at 5 h, 5 µM [7]",Tlast (Lung [8]) [h],IC50 [9] [µM],"remaining at 1 h, 10 µM [10] [%]",half-life [11] [h],MRT last at 24 h [12] [h],Drug uptake (Lung [13]) [nmol/g],IC50 [14] [µM],AUClast (Lung [15]) [nmol·h/g],IC50 [16] [µM],IC50 [17] [µM],further results
CN(C)C(=O)c1cccc(S(=O)(=O)N2CCC[C@H]2C(=O)O[C@@H](Cc2c(Cl)c[n+]([O-])cc2Cl)c2ccc(OC(F)F)c(OCC3CC3)c2)c1 (relative stereo),8,0.48,33.27,2261,0.0035,24,4.03,78,5.18,4.52,0.128,> 30,49.65,13.9,> 30,Drug metabolism [3]: Metabolite_Notdetected; Activity [4]: 50%
CN(C)C(=O)c1cccc(S(=O)(=O)N2CCS[C@H]2C(=O)O[C@@H](Cc2c(Cl)c[n+]([O-])cc2Cl)c2ccc(OC(F)F)c(OCC3CC3)c2)c1,8,0.42,10.38,5152,0.0021,24,0.81,51,4.39,5.56,0.22,> 30,65.27,4.61,5.78,inhibition in vivo at 0.1 µmol/kg (Rattus norvegicus [18]): 50%; Activity (Rattus norvegicus [19]): 60%; inhibition (Rattus norvegicus [20]): Active; Activity (Cytochrome P450 2C19): 69%
